Converted amounts (≈) assume the structure as drawn.
Assays:
Type in all cases: functional
Fusarium verticillioides [1] = experiment: Antimicrobial activity against Fusarium moniliforme MTCC 156 after 48 hrs by microdilution method; settings: MTCC 156, 48 h
Procedure, shortened: (§1)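 The minimal inhibitory concentration was determined by dilution, alongside minimal bactericidal concentration for bacterial strains and minimal fungicidal concentration for fungal strains. Tests were run in six replicates, and the value is the mean of at least three determinations.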

Fusarium oxysporum [2] = experiment: Antimicrobial activity against Fusarium oxysporum MTCC 284 after 48 hrs by microdilution method; settings: MTCC 284, 48 h; procedure, shortened: as §1
Aspergillus niger [3] = experiment: Antimicrobial activity against Aspergillus niger MTCC 281 after 48 hrs by microdilution method; settings: MTCC 281, 48 h; procedure, shortened: as §1
Aspergillus flavus [4] = experiment: Antimicrobial activity against Aspergillus flavus MTCC 873 after 48 hrs by microdilution method; settings: MTCC 873, 48 h; procedure, shortened: as §1
Klebsiella pneumoniae [5] = experiment: Antimicrobial activity against Klebsiella pneumoniae MTCC 3384 after 24 hrs by microdilution method; settings: MTCC 3384, 24 h; procedure, shortened: as §1
Escherichia coli [6] = experiment: Antimicrobial activity against Escherichia coli MTCC 724 after 24 hrs by microdilution method; settings: MTCC 724, 24 h; procedure, shortened: as §1
Staphylococcus aureus [7] = experiment: Antimicrobial activity against Staphylococcus aureus MTCC 96 after 24 hrs by microdilution method; settings: MTCC 96, 24 h; procedure, shortened: as §1
Bacillus cereus [8] = experiment: Antimicrobial activity against Bacillus cereus MTCC 8372 after 24 hrs by microdilution method; settings: MTCC 8372, 24 h; procedure, shortened: as §1
Fusarium verticillioides [9] = experiment: Antimicrobial activity against Fusarium moniliforme MTCC 156 at 100 ug/ml after 48 hrs by disc diffusion method; settings: MTCC 156, 48 h, read-out: DIZ
Procedure, shortened: (§2)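 Agar diffusion read-out is the diameter of the inhibition zone in mm. Each test was run in six replicates and reported as mean ± standard deviation, taken from at least three determinations.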

Fusarium verticillioides [10] = experiment: Antimicrobial activity against Fusarium moniliforme MTCC 156 at 50 ug/ml after 48 hrs by disc diffusion method; settings: MTCC 156, 48 h, read-out: DIZ; procedure, shortened: as §2
Fusarium oxysporum [11] = experiment: Antimicrobial activity against Fusarium oxysporum MTCC 284 at 100 ug/ml after 48 hrs by disc diffusion method; settings: MTCC 284, 48 h, read-out: DIZ; procedure, shortened: as §2
Fusarium oxysporum [12] = experiment: Antimicrobial activity against Fusarium oxysporum MTCC 284 at 50 ug/ml after 48 hrs by disc diffusion method; settings: MTCC 284, 48 h, read-out: DIZ; procedure, shortened: as §2
Aspergillus niger [13] = experiment: Antimicrobial activity against Aspergillus niger MTCC 281 at 100 ug/ml after 48 hrs by disc diffusion method; settings: MTCC 281, 48 h, read-out: DIZ; procedure, shortened: as §2
Aspergillus niger [14] = experiment: Antimicrobial activity against Aspergillus niger MTCC 281 at 50 ug/ml after 48 hrs by disc diffusion method; settings: MTCC 281, 48 h, read-out: DIZ; procedure, shortened: as §2
Aspergillus flavus [15] = experiment: Antimicrobial activity against Aspergillus flavus MTCC 873 at 100 ug/ml after 48 hrs by disc diffusion method; settings: MTCC 873, 48 h, read-out: DIZ; procedure, shortened: as §2
Aspergillus flavus [16] = experiment: Antimicrobial activity against Aspergillus flavus MTCC 873 at 50 ug/ml after 48 hrs by disc diffusion method; settings: MTCC 873, 48 h, read-out: DIZ; procedure, shortened: as §2
Klebsiella pneumoniae [17] = experiment: Antimicrobial activity against Klebsiella pneumoniae MTCC 3384 at 100 ug/ml after 24 hrs by disc diffusion method; settings: MTCC 3384, 24 h, read-out: DIZ; procedure, shortened: as §2
Escherichia coli [18] = experiment: Antimicrobial activity against Escherichia coli MTCC 724 at 100 ug/ml after 24 hrs by disc diffusion method; settings: MTCC 724, 24 h, read-out: DIZ; procedure, shortened: as §2
Klebsiella pneumoniae [19] = experiment: Antimicrobial activity against Klebsiella pneumoniae MTCC 3384 at 50 ug/ml after 24 hrs by disc diffusion method; settings: MTCC 3384, 24 h, read-out: DIZ; procedure, shortened: as §2
Escherichia coli [20] = experiment: Antimicrobial activity against Escherichia coli MTCC 724 at 50 ug/ml after 24 hrs by disc diffusion method; settings: MTCC 724, 24 h, read-out: DIZ; procedure, shortened: as §2
Staphylococcus aureus [21] = experiment: Antimicrobial activity against Staphylococcus aureus MTCC 96 at 100 ug/ml after 24 hrs by disc diffusion method; settings: MTCC 96, 24 h, read-out: DIZ; procedure, shortened: as §2
Staphylococcus aureus [22] = experiment: Antimicrobial activity against Staphylococcus aureus MTCC 96 at 50 ug/ml after 24 hrs by disc diffusion method; settings: MTCC 96, 24 h, read-out: DIZ; procedure, shortened: as §2
Bacillus cereus [23] = experiment: Antimicrobial activity against Bacillus cereus MTCC 8372 at 100 ug/ml after 24 hrs by disc diffusion method; settings: MTCC 8372, 24 h, read-out: DIZ; procedure, shortened: as §2
Bacillus cereus [24] = experiment: Antimicrobial activity against Bacillus cereus MTCC 8372 at 50 ug/ml after 24 hrs by disc diffusion method; settings: MTCC 8372, 24 h, read-out: DIZ; procedure, shortened: as §2

## Cc1c(C(=O)O)c(-c2ccccc2)nn1-c1ccccc1
Fusarium verticillioides [1]
  MFC: 270 µg/mL (≈ 970 µM)
  MIC: 45 µg/mL (≈ 162 µM)
Fusarium oxysporum [2]
  MFC: 295 µg/mL (≈ 1060 µM)
  MIC: 55 µg/mL (≈ 198 µM)
Aspergillus niger [3]
  MFC: 280 µg/mL (≈ 1010 µM)
  MIC: 50 µg/mL (≈ 180 µM)
Aspergillus flavus [4]
  MFC: 300 µg/mL (≈ 1080 µM)
  MIC: 55 µg/mL (≈ 198 µM)
Klebsiella pneumoniae [5]
  MBC: 240 µg/mL (≈ 862 µM)
  MIC: 30 µg/mL (≈ 108 µM)
Escherichia coli [6]
  MBC: 280 µg/mL (≈ 1010 µM)
  MIC: 35 µg/mL (≈ 126 µM)
Staphylococcus aureus [7]
  MBC: 250 µg/mL (≈ 898 µM)
  MIC: 40 µg/mL (≈ 144 µM)
Bacillus cereus [8]
  MBC: 250 µg/mL (≈ 898 µM)
  MIC: 30 µg/mL (≈ 108 µM)
Fusarium verticillioides [9]
  zone of inhibition at 100 µg/mL: 5 mm
Fusarium verticillioides [10]
  zone of inhibition at 50 µg/mL: 6 mm
Fusarium oxysporum [11]
  zone of inhibition at 100 µg/mL: 5 mm
Fusarium oxysporum [12]
  zone of inhibition at 50 µg/mL: 3 mm
Aspergillus niger [13]
  zone of inhibition at 100 µg/mL: 6 mm
Aspergillus niger [14]
  zone of inhibition at 50 µg/mL: 4 mm
Aspergillus flavus [15]
  zone of inhibition at 100 µg/mL: 8 mm
Aspergillus flavus [16]
  zone of inhibition at 50 µg/mL: 5 mm
Klebsiella pneumoniae [17]
  zone of inhibition at 100 µg/mL: 6 mm
Escherichia coli [18]
  zone of inhibition at 100 µg/mL: 8 mm
Klebsiella pneumoniae [19]
  zone of inhibition at 50 µg/mL: 4 mm
Escherichia coli [20]
  zone of inhibition at 50 µg/mL: 3 mm
Staphylococcus aureus [21]
  zone of inhibition at 100 µg/mL: 8 mm
Staphylococcus aureus [22]
  zone of inhibition at 50 µg/mL: 2 mm
Bacillus cereus [23]
  zone of inhibition at 100 µg/mL: 8 mm
Bacillus cereus [24]
  zone of inhibition at 50 µg/mL: 4 mm

## Cc1c(-c2nnc(-c3ccccc3)o2)c(-c2ccc(Cl)cc2)nn1-c1ccccc1
Fusarium verticillioides [1]
  MFC: 270 µg/mL (≈ 654 µM)
  MIC: 40 µg/mL (≈ 96.9 µM)
Fusarium oxysporum [2]
  MFC: 215 µg/mL (≈ 521 µM)
  MIC: 30 µg/mL (≈ 72.7 µM)
Aspergillus niger [3]
  MFC: 275 µg/mL (≈ 666 µM)
  MIC: 50 µg/mL (≈ 121 µM)
Aspergillus flavus [4]
  MFC: 275 µg/mL (≈ 666 µM)
  MIC: 50 µg/mL (≈ 121 µM)
Klebsiella pneumoniae [5]
  MBC: 250 µg/mL (≈ 606 µM)
  MIC: 50 µg/mL (≈ 121 µM)
Escherichia coli [6]
  MBC: 250 µg/mL (≈ 606 µM)
  MIC: 40 µg/mL (≈ 96.9 µM)
Staphylococcus aureus [7]
  MBC: 250 µg/mL (≈ 606 µM)
  MIC: 50 µg/mL (≈ 121 µM)
Bacillus cereus [8]
  MBC: 240 µg/mL (≈ 581 µM)
  MIC: 40 µg/mL (≈ 96.9 µM)
Fusarium verticillioides [9]
  zone of inhibition at 100 µg/mL: 8 mm
Fusarium verticillioides [10]
  zone of inhibition at 50 µg/mL: 5 mm
Fusarium oxysporum [11]
  zone of inhibition at 100 µg/mL: 22 mm
Fusarium oxysporum [12]
  zone of inhibition at 50 µg/mL: 14 mm
Aspergillus niger [13]
  zone of inhibition at 100 µg/mL: 10 mm
Aspergillus niger [14]
  zone of inhibition at 50 µg/mL: 8 mm
Aspergillus flavus [15]
  zone of inhibition at 100 µg/mL: 10 mm
Aspergillus flavus [16]
  zone of inhibition at 50 µg/mL: 6 mm
Klebsiella pneumoniae [17]
  zone of inhibition at 100 µg/mL: 9 mm
Escherichia coli [18]
  zone of inhibition at 100 µg/mL: 18 mm
Klebsiella pneumoniae [19]
  zone of inhibition at 50 µg/mL: 5 mm
Escherichia coli [20]
  zone of inhibition at 50 µg/mL: 11 mm
Staphylococcus aureus [21]
  zone of inhibition at 100 µg/mL: 10 mm
Staphylococcus aureus [22]
  zone of inhibition at 50 µg/mL: 5 mm
Bacillus cereus [23]
  zone of inhibition at 100 µg/mL: 10 mm
Bacillus cereus [24]
  zone of inhibition at 50 µg/mL: 6 mm
